OX1R antag-1 – antagonists of human orexin 1 receptor (OX1R); OX1R-expressing cells, FRET antagonist read-out; actives 1.8% (n = 330,000); inhibition, % at 6.6 µM; in the data active = inhibition mostly above about 38%, no sharp cut-off; inactive = mostly below about 40%;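 also: 0% = agonist challenge alone and 100% = reference antagonist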
GPR7 antagonist – GPR7 receptor antagonists, primary screen, cell-based, fluorescence, single concentration | Neuropeptides B/W receptor type 1 (Homo sapiens), P48145 | GPR7-expressing cells, fluorescence antagonist assay | inhibition, % at 4.4 µM | actives 1.1% (n = 290,000) | AID 1861, 2009; in the data active = inhibition above about 16%, passing the limit was not always enough;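 also: cells stimulated with the agonist NPW; 0% = agonist with vehicle and 100% = vehicle without agonist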
Target sequence (P48145 whole entry, looked up): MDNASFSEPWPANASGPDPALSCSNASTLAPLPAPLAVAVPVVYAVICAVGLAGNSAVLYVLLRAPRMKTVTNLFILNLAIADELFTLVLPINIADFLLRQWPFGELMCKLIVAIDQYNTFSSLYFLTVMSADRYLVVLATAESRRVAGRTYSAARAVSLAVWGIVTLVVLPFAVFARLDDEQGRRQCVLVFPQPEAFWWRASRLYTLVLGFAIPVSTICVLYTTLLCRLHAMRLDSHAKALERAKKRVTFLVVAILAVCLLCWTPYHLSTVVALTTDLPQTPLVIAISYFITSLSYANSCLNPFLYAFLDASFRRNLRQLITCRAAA
CHO parental Ca – ATP-evoked calcium signal inhibitors, parental CHO, primary screen, counter-screen for OX1R antagonist project, cell-based, fluorescence, Fluo-8 calcium dye; parental CHO-K1, ATP-induced calcium, Fluo-8 fluorescence; inhibition, % at 5.6 µM; actives 0.63% (n = 330,000); AID 463079, 2010;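 active = inhibition above that plate's mean sample inhibition plus 3 SD, cut at about 26% in these data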;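 also: 0% = ATP-challenged DMSO wells and 100% = DMSO wells without ATP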
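Assay system: parental CHO cells; Read-out basis: percent inhibition of ATP-evoked calcium rise, normalized to controls; Benchmarks: ATP and no-ATP DMSO wells; Compound dosing: single nominal dose of 5.6 µM per compound; Signal: Fluo-8 calcium dye fluorescence; Also added: ATP as calcium-mobilizing challenge; Repeats: singlicate.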
TAAR1 antag – human TAAR1 antagonists, primary screen, Fluo-8 calcium fluorescence, CHO RD-HGA16 cells. Trace amine-associated receptor 1 (Homo sapiens), Q96RJ0. antagonist. inhibition, % at 3 µM. actives 1.5% (n = 360,000). AID 624466, 2012;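 active = inhibition above a per-plate cutoff, the mean inhibition of test compounds on that plate plus 3 SD, cut at about 49% in these data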;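 also: 0% = DMSO plus EC80 beta-PEA response and 100% = DMSO alone without agonist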
Target sequence (Q96RJ0 whole entry, looked up): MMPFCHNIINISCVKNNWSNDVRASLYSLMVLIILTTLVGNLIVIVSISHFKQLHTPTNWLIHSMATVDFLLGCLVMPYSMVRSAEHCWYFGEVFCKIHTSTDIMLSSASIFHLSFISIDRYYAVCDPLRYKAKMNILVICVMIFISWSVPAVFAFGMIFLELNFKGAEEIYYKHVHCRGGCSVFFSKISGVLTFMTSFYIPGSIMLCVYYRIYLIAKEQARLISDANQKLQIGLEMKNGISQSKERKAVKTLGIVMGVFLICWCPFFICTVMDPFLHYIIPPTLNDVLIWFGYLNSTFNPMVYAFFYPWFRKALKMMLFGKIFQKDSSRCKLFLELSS
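Assay system: RD-HGA16 CHO cells with stable hTAAR1 and Gα16 / Reagent: EC80 β-phenethylamine stimulus / Doses: 3 µM, single point / Timing: dye loading 75 min at 37 °C, then 30 min room temperature / Measured by: Fluo-8 intracellular calcium dye fluorescence, real-time kinetic reads / Controls: vehicle wells and EC80 agonist wells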
OX1R antag-2 – OX1R (HCRTR1) antagonists, primary screen, fluorescence, CHO/OX1R cells, Fluo-8 calcium, orexin A; Orexin/Hypocretin receptor type 1 (Homo sapiens), O43613; Fluo-8 calcium fluorescence; inhibition, % at 5 µM; actives 0.43% (n = 330,000); AID 434989, 2010;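 active = inhibition above its plate's threshold, mean inhibition of all tested compounds on the plate plus 3 SD, cut at about 37% in these data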;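 also: 0% = orexin A challenge wells and 100% = SB-334867-A antagonist wells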
TAAR1 ag – human TAAR1 agonists, primary screen, Fluo-8 calcium fluorescence, CHO RD-HGA16 cells; Trace amine-associated receptor 1 (Homo sapiens), Q96RJ0; vehicle wells 0%, saturating PEA agonist 100%; activation, % at 3 µM; actives 0.99% (n = 360,000); AID 624467, 2012;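 active = activation above the mean activation of all test compounds in the run plus 3 SD, cut at about 38% in these data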
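Repeats: no replicates (n 1) | Material: CHO-derived RD-HGA16 cells with stable Gα16 and human TAAR1 | Technique: Kinetic Fluo-8 calcium fluorescence | Schedule: 17-24 h seeding, 75 min 37 °C dye, 30 min RT | Evaluation: % activation from peak over basal fluorescence ratio, DMSO-to-PEA scaled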
An asterisk follows results filed as active; x = no result shown; ! = not active in a repeat. Shown are actives, neighbours in structure and some others; about 4.6% of the full set was active somewhere.

SMILES | OX1R antag-1 | GPR7 antagonist | CHO parental Ca | TAAR1 antag | OX1R antag-2 | TAAR1 ag
CCCc1nc2c3ccccc3ccn2c1Cc1ccccc1 | x | x | x | 21 | x | 1
CC(=O)N(C)c1ccc(NC(=S)Nc2ccccc2)cc1 | 13 | 9 | -16 | 1 | -14 | 6
CN(C(=O)c1cccnc1)c1nc(-c2ccccc2)cs1 | 13 | 8 | 51* | -3 | 13 | 6
Cc1nn(-c2nc3ccccc3s2)c(C)c1Oc1ccccc1O | 38 | -9 | 32* | x | 67* | x
CCCCNc1ccc2c(c1)OC[C@@H](CC(C)C)NS2(=O)=O | x | x | x | -23 | x | -1
CCOC(=O)c1c(CSc2ccc(CC)cc2)oc2ccc(O)c(CN(C)C)c12 | -11 | 28 | 67* | 14 | 36 | 29
CN(C)c1ccc(Nc2nc(N)c3ccccc3n2)cc1 | 3 | -12 | -5 | 2 | -13 | 23
COc1cccc(NC(=O)c2cc3cccc(OC)c3o/c2=N\O)c1 | 93* | -19 | 16 | x | 40* | x
O=C(Cn1ccc(=O)[nH]c1=O)Nc1nccs1 | x | x | x | -7 | x | 2
CCC1CCCCN1C(=O)COC(=O)CSc1ccc(C(N)=O)cc1[N+](=O)[O-] (stereo unspecified) | 20 | x | -17 | -11 | -12 | 5
O=[N+]([O-])c1ccc(Sc2ccccn2)nc1 | 73* | -3 | 2 | -33 | 0 | 0
CCC(=O)NC(=S)Nc1ccc(NC(=O)c2ccc(Br)o2)cc1 | 13 | 18* | 0 | 0 | -26 | -1
COc1ccccc1C(=O)NC(=S)Nc1cccnc1Cl | 47* | -14 | -22 | 7 | -9 | -4
CC(=O)Nc1cccc(C(=O)/C=C/c2ccc(/C=C/C(=O)c3cccc(NC(C)=O)c3)cc2)c1 | 17 | -6 | -24 | 29 | -38 | 8
c1ccc(Cn2nnnc2C(c2cccnc2)N2CCN(c3ccccc3)CC2)cc1 (stereo unspecified) | 11 | -11 | -12 | 51* | -13 | 22
O=C(Nc1cccc2cccnc12)c1cccc([N+](=O)[O-])c1 | 16 | -15 | -16 | -6 | -10 | 0
CCOC(=O)C1CCCN(C2CC(=O)N(c3cccc(C(F)(F)F)c3)C2=O)C1 (stereo unspecified) | 9 | -19 | -6 | 44 | -15 | 43*
O=C(c1[nH]c(C(F)(F)F)nc1-c1ccccc1)N1CCN(c2ccc(C(F)(F)F)cn2)CC1 | x | x | x | 8 | x | 2
Cc1cc(C)n2nc(Nc3ccccc3)cc2n1 | 49* | -3 | -20 | -10 | -2 | 0
COc1ccc(-c2cnc3c(NC(C)=O)cc(-c4cccc(C(=O)N(C)C)c4)cn23)cc1OC | x | x | x | -13 | x | 1
Cc1ccc(S(=O)(=O)N2CC3(O)CN(C(=O)OC(C)C)N(C(=O)OC(C)C)CC3(OC(=O)NCC3CCCCC3)C2)cc1 (stereo unspecified) | x | x | x | 45 | x | 5
O=c1oc(-c2ccccc2[N+](=O)[O-])nc2ccccc12 | 21 | 1 | -10 | -13 | -2 | -1
C=CCn1c(=N)n(CC(O)COc2ccccc2OC)c2ccccc21 (stereo unspecified) | 7 | 8 | -4 | 1 | -22 | 2
CCCNC(=O)Nc1ccc2c(c1)OC[C@H](C)N(C(=O)C1CCCCC1)C[C@@H](C)[C@H](OC)CN(C)C2=O | x | x | x | -6 | x | 4
CC(NCC(=O)Nc1ccccc1C(=O)NC1CC1)c1ccc(S(N)(=O)=O)cc1 (stereo unspecified) | 1 | x | -7 | -1 | -12 | 15
SMILES | OX1R antag-1 | GPR7 antagonist | CHO parental Ca | TAAR1 antag | OX1R antag-2 | TAAR1 ag
CC(=O)Nc1nc(COc2ccc3ccccc3c2)cs1 | 23 | 4 | 7 | 35 | 10 | 38*
CCCCCCNS(=O)(=O)c1ccc(OC)c(OC)c1 | 12 | 3 | -15 | -2 | -21 | 11
CCN1CCN(Cc2ccc(NC(=O)c3cc(NC(=O)c4cc5cccc(OC)c5o4)cc(OC)c3)cc2C(F)(F)F)CC1 | 21 | x | -3 | 59*! | -19 | 11
O=C(O)c1ccc(OCC(O)Cn2c3ccccc3c3ccccc32)cc1 (stereo unspecified) | 13 | -5 | 38* | 45 | 32 | 17
CCn1c(C)c(C(C)=O)c(N2CCN(C(c3ccccc3)c3ccccc3)CC2)nc1=S | 9 | -9 | -11 | 50* | -33 | 15
O=C(NCc1ccccc1)C1c2ccccc2OCC(=O)N1Cc1ccccc1 (stereo unspecified) | x | x | x | -7 | x | 4
COc1ccc(-c2nn(-c3ccccc3)cc2C=O)cc1[N+](=O)[O-] | 29 | -2 | 12 | 49* | 8 | 6
O=C(CNC(=S)N(CCCN1CCOCC1)Cc1cccs1)NCCCN1CCOCC1 | 18 | -7 | -5 | -5 | -19 | -1
COc1ccc(CCNc2ncnc3c2oc2ccccc23)cc1OC | 78* | 37* | 79* | 61* | 60* | 12
C=CCOc1cccc(C(=O)N2CCCC(Nc3ccc(F)cc3)C2)c1 (stereo unspecified) | 26 | -1 | -17 | -9 | -18 | 4
C[n+]1c2n(c3ccccc31)N=C(c1cc(C(C)(C)C)c(O)c(C(C)(C)C)c1)CS2 | 10 | 70* | 18 | -2 | -4 | 6
COC(=O)[C@]12C[C@H](CC(=O)NCc3ccc(OC)c(OC)c3)C(=O)N(Cc3ccc4c(c3)OCO4)C1=C[C@H](COCc1ccccc1)O[C@@H]2C | x | x | x | -9 | x | 0
CCCc1nc2sc3ccccc3c(=O)c2c(=O)n1Cc1ccco1 | x | -9 | x | 1 | x | 68*
COC(=O)c1ccc(N2C(c3cc(OC)cc(OC)c3)=Cc3ccc(-c4cccnc4)cc3C2CC(=O)C2CC2)cc1 (stereo unspecified) | x | x | x | -31 | x | 0
COc1ccc(C2CC=C(C(C)=O)CN2S(=O)(=O)c2ccccc2)cc1 (stereo unspecified) | x | x | x | -16 | x | 2
Oc1ccc(N=Nc2ccc3ccccc3c2)cc1 | -1 | -3 | 43* | 13 | 5 | 0
CCOC(=O)C1CCCN(C(=O)CCc2nnc(-c3ccc(C(C)=O)s3)o2)C1 (stereo unspecified) | 42* | -3 | -11 | 5 | -14 | 26

Source: PubChem (The Scripps Research Institute Molecular Screening Center)
